Screening data: PubChem, several laboratories
Shown are actives, neighbours in structure and some others; about 2% of the full set was active somewhere.
HSP90 inh: HSP90 refolding inhibition in rabbit reticulocyte lysate | luciferase refolding luminescence, 3 h | inhibition, % at 5.6 µM | 0.91% of 290,000 active | AID 1789;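 active = inhibition above the screen-wide mean plus 3 SD, computed separately per campaign, cut at about 16% in these data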;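 note: 0% = DMSO wells and 100% = 60 µM geldanamycin wells; inhibitors lower the luminescence because luciferase stays unfolded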
FLuc act counter: firefly luciferase counter-screen for stimulation assays; 200,000 tested, under 10 active; activation factor at 10 µM; ATPlite luciferase biochemical, luminescence, 10 min; 0 = ATP-free wells, 1 = DMSO control; P08659;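 active = luciferase activation factor, scaled between plate controls, of at least 2 with compound at 10 µM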
Target sequence (P08659 whole entry, looked up): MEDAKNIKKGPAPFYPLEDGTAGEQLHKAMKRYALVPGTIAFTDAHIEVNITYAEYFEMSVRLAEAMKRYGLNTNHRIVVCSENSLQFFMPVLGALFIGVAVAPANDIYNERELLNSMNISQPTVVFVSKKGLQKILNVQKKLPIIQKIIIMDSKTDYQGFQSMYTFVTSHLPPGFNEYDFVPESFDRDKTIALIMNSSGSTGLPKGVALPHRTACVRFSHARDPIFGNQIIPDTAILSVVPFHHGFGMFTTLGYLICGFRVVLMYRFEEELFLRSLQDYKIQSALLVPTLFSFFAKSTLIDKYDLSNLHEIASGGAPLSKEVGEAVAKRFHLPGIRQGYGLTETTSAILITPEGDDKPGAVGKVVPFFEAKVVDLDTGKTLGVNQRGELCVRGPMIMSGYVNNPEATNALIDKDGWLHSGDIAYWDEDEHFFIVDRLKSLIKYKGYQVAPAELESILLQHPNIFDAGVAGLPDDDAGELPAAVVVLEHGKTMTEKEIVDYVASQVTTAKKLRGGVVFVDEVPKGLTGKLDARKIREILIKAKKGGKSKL
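System: Luciferase/luciferin detection reagent, cell-free biochemical luciferase assay | Medium: PBS buffer for ATP | Dosing: Test compounds dosed from 2 mM stocks in 100% DMSO | Timing: 10 min at ambient temperature | Signal: Luminescence measurement of luciferase light output | Evaluation: Luciferase activation, seen as luminescence increase over controls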
FLuc inhib CS: Photinus pyralis luciferase inhibition counter-screen; ATPLite firefly luciferase biochemical luminescence, 10 min; inhibition, % at 10 µM; P08659; 1.5% of 200,000 active;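 active = inhibition above about 50% when tested at 10 µM, limit read from the data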
TRAIL sens C8: sensitizes caspase-8 expressing cells to TRAIL. 1% of 360,000 active. NB7+C8 cells + TRAIL, ATPlite viability luminescence. inhibition (viability loss, TRAIL sensitization), % at 10 µM;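 active = compounds causing at least 50% loss of cell viability in the single-dose screen, relative to plate controls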
PPC-1+TRAIL kill: PPC-1 cancer cell killing with TRAIL present; PPC-1 cells + TRAIL, ATPLite viability luminescence; cell killing (% activity), % at 4 µM or 5 µM; 0.41% of 220,000 active;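 active = cell killing above 50% in the first pass at 4 µM, then a duplicate retest at 5 µM averaging 50% or more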;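 note: plate controls were cells with TRAIL plus DMSO for no effect and medium-only wells lacking cells for full effect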
An asterisk follows results filed as active; . = not tested or not shown.

SMILES | HSP90 inh | FLuc act counter | FLuc inhib CS | TRAIL sens C8 | PPC-1+TRAIL kill
N=c1oc2ccccc2cc1C(=O)Nc1ccc(F)cc1 | 1 | . | . | 13 | .
Cc1ccc(C(=O)Nc2cc([N+](=O)[O-])ccc2F)s1 | -3 | 1 | -1 | 8 | 27
COc1ccc(NC(=O)O/N=C/c2ccc(Br)cc2)cc1 | -1 | . | . | 7 | .
CCC(=O)OCOc1ccc(/C=C2/CCC(CN(C)C)C2=O)cc1 (stereo not drawn) | . | . | . | 72* | .
CCCCc1ccc(-c2ccc(C)cc2O)nc1 | -1 | 0.2 | 75* | 43 | 34
O=C(c1ccc(S(=O)(=O)N2CCCCC2)cc1)N1CCN(Cc2ccc3c(c2)OCO3)CC1 | 2 | 1.1 | -5 | -6 | -5
CCCCN(C)c1c(C)nc2ccc(C(=O)N(C)CCN(C)C)cn12 | . | . | . | -15 | .
CC1(C)N=C(N)N=C(N)N1c1ccc(OCCCOc2ccccc2)c(Cl)c1 | -1 | . | . | 71* | 41
c1ccc2nc3c(nc2c1)[nH]c1ccccc13 | -3 | 0.6 | 45 | 52* | 31
CC(C)NC(=O)c1cc(-c2ccc(F)cc2OC(C)C)n[nH]1 | . | . | . | -5 | .
COc1ccc(/C=C/c2nc3sc4c(c3c(=O)o2)CCC4)cc1 | 5 | . | . | 5 | .
COc1cccc2c1C(=O)c1c(O)c3c(c(O)c1C2=O)C[C@@](O)(C(=O)CO)C[C@@H]3OC1CC(N)C(O)C(C)O1 (stereo partly drawn) | . | . | . | 45 | .
O=C(N/N=C\c1cc(Cl)ccc1O)c1ccc(S(=O)(=O)N2CCCCC2)cc1 | 1 | 1.1 | -6 | 20 | 52*
O=C1CCCCC(=O)[C@H](OC(=O)c2ccccc2)C[C@H](c2ccccc2)O1 | . | . | . | 67* | .
COc1cccc2oc3ccc(C#Cc4ccccn4)cc3c(=O)c12 | 17* | . | . | 69* | .
O=C(O)c1nn(CCSc2ccccc2F)c(=O)c2ccccc12 | 2 | . | . | 10 | 21
COc1cc([N+](=O)[O-])ccc1NC(=O)Cn1ccsc1=N | 0 | 1 | -3 | 0 | 14
COc1ccc(C(=O)Nc2cc(C)on2)cc1 | 5 | 0.3 | 73* | 57* | 47
O=C(NCc1ccccc1CN1CCCC1)c1ccc(S(=O)(=O)Nc2ccccc2)cc1 | . | . | . | 12 | .
Cc1cc2c(c(=O)o1)C1(C(=O)N(CC(=O)O)c3ccccc31)C(C#N)=C(N)O2 (stereo not drawn) | -1 | 1.1 | -6 | 17 | 11
COCC(C)n1c(SCC(=O)NC(=O)NCc2ccccc2)nc2ccccc2c1=O (stereo not drawn) | . | . | . | -7 | .
C#CCN1C(=O)S/C(=C/C=C/c2ccc(N(C)C)cc2)C1=O | 21* | 0.7 | 32 | 21 | 23
Cc1nc(-c2ccccc2)sc1-c1ccnn1C | -3 | 0.4 | 57* | 29 | 7
Cc1cccc(/C(N)=N/OC(=O)c2cccc3ccccc23)c1 | 1 | . | . | 92* | .
COc1ccc(C(O)c2nc(-c3cnn(C)c3)cs2)cc1 (stereo not drawn) | . | . | . | -6 | .
SMILES | HSP90 inh | FLuc act counter | FLuc inhib CS | TRAIL sens C8 | PPC-1+TRAIL kill
Cc1oc2c(c1C(=O)c1ccc(Cl)cc1)C(=O)C(=O)c1ccccc1-2 | -1 | 1.1 | -10 | 94* | 14
O=C(NOCc1ccccc1)c1ccc(Cl)cc1Cl | . | . | . | 58* | .
COc1ccc(-c2cc3cc4c(cc3cn2)OCO4)cc1 | . | . | . | 54* | .
O=C(Nc1nnc(/N=C/c2ccco2)s1)c1ccc(F)cc1 | 5 | 0.6 | 39 | 50* | -1
Cc1c(CCC(=O)N[C@@H](C)C(=O)O)c(=O)oc2cc3occ(-c4ccccc4)c3cc12 | -3 | . | . | -10 | .
O=C1OCCC1Sc1nnc(-c2ccc(O)cc2)o1 (stereo not drawn) | 5 | 0.9 | 14 | 3 | 21
CN1CCN(CC(=O)N2N=C(c3cccs3)CC2c2ccco2)CC1 (stereo not drawn) | 1 | 1 | -4 | 2 | -3
NC(=O)c1ccc(N2CCC(C(N)=O)CC2)c([N+](=O)[O-])c1 | -2 | . | . | -1 | 7
COc1ccc(-n2ncc3c(N(C)C4CCCCC4)ncnc32)cc1 | 79* | . | . | 85* | .
CCc1ccc(NC(=O)c2noc3c2CCCCC3)cc1 | 3 | 0.9 | 10 | 20 | 6
c1ccc(CNc2nc(NCc3ccccc3)c3ccccc3n2)cc1 | 2 | . | . | 53* | 20
Cc1ccccc1/C(N)=N/OC(=O)/C=C/c1ccccc1 | -1 | 0.4 | 56* | 94* | 10
O=C1N/C(=N\N=C\c2ccc3ncccc3c2)SC1Cc1ccc(SC(F)F)cc1 (stereo not drawn) | 0 | 0.4 | 61* | 27 | 14
Cc1c(/C=N\NC(=O)C2(C)CC2(Cl)Cl)cnn1C (stereo not drawn) | 0 | 1 | 0 | -14 | 21
CCCOc1ccc(CSc2nc3ccccc3[nH]2)cc1 | -2 | 0.4 | 64* | 53* | 27
O=C1C(C=NCc2cccnc2)=C(O)c2ccccc21 | 2 | 0.3 | 68* | 24 | -7
Cn1c(CNc2nc3ccccc3n2C)nc2ccccc21 | 4 | 0.9 | 7 | 0 | -6
CCOc1cc(NC(=O)CCl)c(OCC)cc1NC(=O)CCl | -1 | . | . | 91* | 16
O=C(N/N=C/c1ccc(F)cc1)c1cc(-c2ccco2)nc2ccccc12 | -1 | 0.5 | 48 | 50* | 6
O=c1/c(=C/c2ccc(O)cc2)sc2n1CCCN=2 | -5 | 0.8 | 18 | 6 | 0
COc1ccc(Cl)cc1NC(=O)Cn1nnc(C(=O)NCc2ccc3c(c2)OCO3)c1N | 0 | . | . | 11 | .
Cc1oc(-c2ccccc2)cc1C(=O)Nc1cccc(C(=O)O)c1 | 2 | 1 | 1 | -13 | 24
O=C1Nc2ccccc2-c2nnnn2C1N1CCCCC1 (stereo not drawn) | . | . | . | 8 | .
CSc1ccc(/C=N/NC(=O)c2cccc(O)c2)cc1 | 6 | 0.1 | 91* | 74* | 54*
O=c1[nH]c(=O)n(Cc2ccc(Oc3ccccc3)cc2)cc1Br | -3 | . | . | -8 | .
SMILES | HSP90 inh | FLuc act counter | FLuc inhib CS | TRAIL sens C8 | PPC-1+TRAIL kill
c1ccc2oc(-c3csc(N4CCOCC4)n3)cc2c1 | 6 | 0.1 | 86* | 53* | -2
O=C(N/N=C/c1ccccn1)c1ccccc1 | 2 | 0.4 | 56* | 39 | -5
COc1ccc(CC(NC(C)=O)C(=O)NC2CCN(S(=O)(=O)c3ccccc3)CC2)c(OC)c1 (stereo not drawn) | 17* | . | . | 6 | .
O=C(O)c1ccc(/C=N/Nc2nc3ccccc3[nH]2)cc1 | 4 | . | . | -5 | -4
O=C(Nc1nc(-c2ccccc2)cs1)c1ccc(N2CCOCC2)c([N+](=O)[O-])c1 | -5 | 1 | -5 | 83* | 42
COC(=O)[C@]12CCCCC=C1N(Cc1cccc3ccccc13)C(=O)[C@H](CC(=O)NCc1ccc(OC)c(OC)c1)C2 | . | . | . | 63* | .
COc1cc(/C=N/NC(=O)c2sc3nc(C)cc(C)c3c2N)ccc1O | -1 | . | . | 29 | 23
CCS(=O)(=O)c1ncc(Cl)c(C(=O)Nc2ccc(S(=O)(=O)N(C)c3ccccc3)cc2)n1 | 4 | . | . | 98* | .
CCN(CC)C(=O)c1nn(-c2ccccc2)c2c1C1CCC2(C)C1(C)C (stereo not drawn) | 4 | 1 | 1 | 51* | -3
